# Measurements: ChEMBL document CHEMBL1157870, “Synthesis of 3-((2,4-dichlorophenoxy)methyl)-1,2,4-triazolo(thiadiazoles and thiadiazines) as anti-inflammatory and molluscicidal agents” (Eur J Med Chem, 2010)
# Tests used:
# Biomphalaria alexandrina = experiment: Molluscicidal activity against Biomphalaria alexandrina assessed as mortality at 10 ppm after 24 hrs; format: organism-based; settings: in vivo
# Summary of the method: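 Compounds dissolved with a few drops of Tween 20 and 2 mL DMSO, then diluted with untreated Nile raw water to 1, 5 or 10 ppm in aerated glass jars. Ten snails per concentration held 24 h at 25 °C. Mean number killed over three repeats recorded. Controls received Tween 20/DMSO in water; Bayluscide served as reference. Follows WHO guidelines, modified.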
# Rattus norvegicus [1] = experiment: Antiinflammatory activity against carrageenan-induced paw edema in po dosed rat administered 1 hr before carrageenan challenge assessed after 1 hr; format: functional
# Summary of the method: (§1)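 Rats of about 200 g dosed orally; 1 h later, 1 mg carrageenan in […] physiological solution injected subplantar into the hind left paw. Paw volume measured hourly for 4 h by plethysmometer, dipping the paw in 0.45% saline. Read-out is % change in paw volume versus baseline, given as % inhibition of oedema ± S.E. Indomethacin served as reference.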
# Rattus norvegicus [2] = experiment: Antiinflammatory activity against carrageenan-induced paw edema in po dosed rat administered 1 hr before carrageenan challenge assessed after 2 hrs; format: functional; summary of the method: as §1
# Rattus norvegicus [3] = experiment: Antiinflammatory activity against carrageenan-induced paw edema in po dosed rat administered 1 hr before carrageenan challenge assessed after 3 hrs; format: functional; summary of the method: as §1
# Rattus norvegicus [4] = experiment: Antiinflammatory activity against carrageenan-induced paw edema in po dosed rat administered 1 hr before carrageenan challenge assessed after 4 hrs; format: functional; summary of the method: as §1
Structure (SMILES),Activity (Biomphalaria alexandrina),inhibition (INH) (Rattus norvegicus [1]) [%],inhibition (INH) (Rattus norvegicus [2]) [%],inhibition (INH) (Rattus norvegicus [3]) [%],inhibition (INH) (Rattus norvegicus [4]) [%]
Clc1ccc(OCc2nnc3snnn23)c(Cl)c1,Toxic,70.78,94.8,108.482,74.03
Clc1ccc(OCc2nnc3n2N=C(c2ccccc2)CS3)c(Cl)c1,,27.66,45.62,60.42,48.51
Clc1ccc(OCc2nnc3sc(-c4ccco4)nn23)c(Cl)c1,,51.38,54.62,99.24,93.97
Clc1ccc(OCc2nn3c(COc4ccc(Cl)cc4Cl)nnc3s2)c(Cl)c1,,26.95,48.4,63.15,58.48
O=[N+]([O-])c1ccc(-c2nn3c(COc4ccc(Cl)cc4Cl)nnc3s2)c([N+](=O)[O-])c1,,32.16,66.06,68.04,63.95
COc1ccc(-c2nn3c(COc4ccc(Cl)cc4Cl)nnc3s2)cc1,,26.75,46.22,56.34,44.34
Nn1c(S)nnc1COc1ccc(Cl)cc1Cl,Toxic,50,60.3,102.8511,81.75
Clc1ccc(OCc2nnc3n2N=C(c2cc4ccccc4o2)/C(=C/c2cn(-c4ccccc4)nc2-c2cc4ccccc4o2)S3)c(Cl)c1,,29.71,41.32,59.66,35.78
COc1ccc2c(c1)c(CC(=O)O)c(C)n2C(=O)c1ccc(Cl)cc1 [INDOMETHACIN],,24.8,20.97,26.29,20.19
O=C(Nc1ccc([N+](=O)[O-])cc1Cl)c1cc(Cl)ccc1O [NICLOSAMIDE],Toxic,,,,
